Experimental data pooled from the literature.
Compare with care: the assays were run in different laboratories.
Target: Cannabinoid receptor 1 (CNR1, Homo sapiens, UniProt P21554)

Structure (SMILES)	read-out	mode	technique	cells	concentration	measurement	result
CCN(CC)CCCC[C@H](NC(=O)[C@H](CC(C)C)NC(=O)[C@H](C)NC(=O)[C@H](Cc1ccccc1)NC(=O)c1ccc(C(C)(C)C)cc1)C(=O)N[C@@H](CO)C(=O)OC	ligand displacement		radioligand		10 µM	remaining binding	113%
COc1ccc(S(=O)(=O)N2CCCCC2)cc1C	ligand displacement		radioligand		10 µM	inhibition	< 30%
Clc1ccc2c(C3CCN(CCc4c[nH]c5ccccc45)CC3)c[nH]c2c1	ligand displacement		radioligand		10 µM	inhibition	-27%
COCc1c(-c2cc3cc(C)cc(OC)c3s2)c2c(N)ncnn2c1CN1CCNC(=O)C1	ligand displacement		radioligand		10 µM	inhibition	26%
N#Cc1c(Oc2cccc(OS(=O)(=O)CCCC(F)(F)F)c2)cccc1C(F)(F)F	calcium signal	agonist	fluorescence	CHO		Emax	39%
CCOC(=O)C(CC)(CCCSCCOCCOCCNc1ccc([N+](=O)[O-])c2nonc12)NC(=O)c1ccc(C2CC2)c(Cc2ccc(F)cc2)n1 (racemic)	cAMP	agonist				Emax	126%
O=C1N=C(N2CCCCN2)S/C1=C\c1ccc(F)cc1O	ligand displacement		radioligand		10 µM	inhibition	< 10%
c1ccc(C(NCCNC(c2ccccc2)c2ccccc2)c2ccccc2)cc1	cell-free assay				10 µM	inhibition	102%
CC(C)N1CCC[C@H]1CNC(=O)c1cn(C2CCCC2)c(=O)c2c1c1ccccc1n2C	ligand displacement		radioligand		10 µM	inhibition	48%
CC(C)C(NC(=O)c1nn(Cc2ccc(F)cc2)c2ccccc12)C(N)=O (centres unmarked)	calcium signal	agonist	fluorescence			Emax	120%
CN(CCN1CCC(OC(=O)Nc2ccccc2-c2ccccc2)CC1)C(=O)c1ccc(CN2CCC(C(N)=O)CC2)cc1	ligand displacement		radioligand		1 µM	inhibition	-3%
